Test system: U2OS
Assay: Multiplex assay against U2OS
Type: toxicity, cell-based
Settings: human
How it was run: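 Values for tubulin, mitochondrial-mass and membrane-permeability phenotypes are per cents of cells with healthy nuclei. These cells were identified by CellPathfinder machine-learning gating of live cells that had been stained at seeding with Hoechst33342, BioTracker Green Microtubule Cytoskeleton Dye, MitoTracker Red and Annexin V Alexa Fluor 680 and imaged on a CQ1 microscope at 37°C and 5% CO2 after compound addition. The gating first set Hoechst high-intensity objects apart from normal cells, then split normal cells into healthy, pyknosed or fragmented nuclei, and pyknosed cells into mitotic or apoptotic.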

[1] = 12 h, 1 µM, compound concentration 1 uM, replicate 1
[2] = 12 h, 1 µM, compound concentration 1 uM, replicate 2
[3] = 12 h, 10 µM, compound concentration 10 uM, replicate 1
[4] = 12 h, 10 µM, compound concentration 10 uM, replicate 2
[5] = 24 h, 1 µM, compound concentration 1 uM, replicate 1
[6] = 24 h, 1 µM, compound concentration 1 uM, replicate 2
[7] = 24 h, 10 µM, compound concentration 10 uM, replicate 1
[8] = 24 h, 10 µM, compound concentration 10 uM, replicate 2
[9] = 48 h, 1 µM, compound concentration 1 uM, replicate 1
[10] = 48 h, 1 µM, compound concentration 1 uM, replicate 2
[11] = 48 h, 10 µM, compound concentration 10 uM, replicate 1
[12] = 48 h, 10 µM, compound concentration 10 uM, replicate 2

Question: With `CN1CCN(c2cc(-c3ccccc3)nc(N)n2)CC1` as the molecule, how does the “Population Apoptotic (%)” value [1] read?
Answer: Its value is 80%.

Question: And the “Population Fragmented Nuclei (%)” value [1]?
Answer: The value was 32%.

Question: What about the “Population Healthy Nuclei (%)” value [1] of the same molecule?
Answer: The value was 61%.

Question: What about the “Population Hoechst High Intensity Objects (%)” value [1] of the same molecule?
Answer: Its value is 2%.

Question: What about the “Population Membrane Permeable-Phenotype (%)” value [1] of the same molecule?
Answer: The value was 5%.

Question: What about the “Population Mitochondria Different-Phenotype (%)” value [1] of the same molecule?
Answer: Its value is 2%.

Question: And the “Population Mitotic Cells (%)” value [1]?
Answer: Its value is 20%.

Question: What about the “Population Normal (%)” value [1] of the same molecule?
Answer: The value was 97%.

Question: What about the “Population Pyknosed Nuclei (%)” value [1] of the same molecule?
Answer: The value was 6%.

Question: And the “Population Tubulin-Different-Phenotype (%)” value [1]?
Answer: The value was 2%.

Question: What about the “Total Cell Count” value [1] of the same molecule?
Answer: Its value is 235.

Question: And the “Population Apoptotic (%)” value [2]?
Answer: Its value is 62%.

Question: And the “Population Fragmented Nuclei (%)” value [2]?
Answer: The value was 17%.

Question: What about the “Population Healthy Nuclei (%)” value [2] of the same molecule?
Answer: Its value is 76%.

Question: And the “Population Hoechst High Intensity Objects (%)” value [2]?
Answer: The value was 1%.

Question: What about the “Population Membrane Permeable-Phenotype (%)” value [2] of the same molecule?
Answer: The value was 7%.

Question: What about the “Population Mitochondria Different-Phenotype (%)” value [2] of the same molecule?
Answer: The value was 5%.

Question: What about the “Population Mitotic Cells (%)” value [2] of the same molecule?
Answer: Its value is 37%.

Question: And the “Population Normal (%)” value [2]?
Answer: The value was 98%.

Question: What about the “Population Pyknosed Nuclei (%)” value [2] of the same molecule?
Answer: Its value is 5%.

Question: And the “Population Tubulin-Different-Phenotype (%)” value [2]?
Answer: The value was 11%.

Question: And the “Total Cell Count” value [2]?
Answer: The value was 141.

Question: What about the “Population Apoptotic (%)” value [3] of the same molecule?
Answer: Its value is 86%.

Question: And the “Population Fragmented Nuclei (%)” value [3]?
Answer: The value was 30%.

Question: And the “Population Healthy Nuclei (%)” value [3]?
Answer: The value was 63%.

Question: What about the “Population Hoechst High Intensity Objects (%)” value [3] of the same molecule?
Answer: The value was 0%.

Question: What about the “Population Membrane Permeable-Phenotype (%)” value [3] of the same molecule?
Answer: The value was 5%.

Question: And the “Population Mitochondria Different-Phenotype (%)” value [3]?
Answer: The value was 3%.

Question: What about the “Population Mitotic Cells (%)” value [3] of the same molecule?
Answer: The value was 13%.

Question: And the “Population Normal (%)” value [3]?
Answer: Its value is 99%.

Question: And the “Population Pyknosed Nuclei (%)” value [3]?
Answer: Its value is 6%.

Question: What about the “Population Tubulin-Different-Phenotype (%)” value [3] of the same molecule?
Answer: Its value is 3%.

Question: What about the “Total Cell Count” value [3] of the same molecule?
Answer: The value was 252.

Question: And the “Population Apoptotic (%)” value [4]?
Answer: The value was 73%.

Question: What about the “Population Fragmented Nuclei (%)” value [4] of the same molecule?
Answer: Its value is 8%.

Question: And the “Population Healthy Nuclei (%)” value [4]?
Answer: Its value is 80%.

Question: And the “Population Hoechst High Intensity Objects (%)” value [4]?
Answer: The value was 1%.

Question: What about the “Population Membrane Permeable-Phenotype (%)” value [4] of the same molecule?
Answer: Its value is 10%.

Question: And the “Population Mitotic Cells (%)” value [4]?
Answer: The value was 26%.

Question: And the “Population Normal (%)” value [4]?
Answer: Its value is 98%.

Question: What about the “Population Pyknosed Nuclei (%)” value [4] of the same molecule?
Answer: Its value is 10%.

Question: What about the “Population Tubulin-Different-Phenotype (%)” value [4] of the same molecule?
Answer: Its value is 7%.

Question: What about the “Total Cell Count” value [4] of the same molecule?
Answer: The value was 139.

Question: And the “Population Apoptotic (%)” value [5]?
Answer: Its value is 86%.

Question: What about the “Population Fragmented Nuclei (%)” value [5] of the same molecule?
Answer: The value was 25%.

Question: What about the “Population Healthy Nuclei (%)” value [5] of the same molecule?
Answer: Its value is 65%.

Question: What about the “Population Hoechst High Intensity Objects (%)” value [5] of the same molecule?
Answer: The value was 1%.

Question: And the “Population Membrane Permeable-Phenotype (%)” value [5]?
Answer: The value was 7%.

Question: What about the “Population Mitochondria Different-Phenotype (%)” value [5] of the same molecule?
Answer: The value was 1%.

Question: What about the “Population Mitotic Cells (%)” value [5] of the same molecule?
Answer: The value was 13%.

Question: And the “Population Normal (%)” value [5]?
Answer: The value was 98%.

Question: What about the “Population Pyknosed Nuclei (%)” value [5] of the same molecule?
Answer: The value was 8%.

Question: What about the “Population Tubulin-Different-Phenotype (%)” value [5] of the same molecule?
Answer: The value was 4%.

Question: And the “Total Cell Count” value [5]?
Answer: Its value is 278.

Question: And the “Population Apoptotic (%)” value [6]?
Answer: The value was 80%.

Question: What about the “Population Fragmented Nuclei (%)” value [6] of the same molecule?
Answer: Its value is 21%.

Question: What about the “Population Healthy Nuclei (%)” value [6] of the same molecule?
Answer: Its value is 73%.

Question: And the “Population Membrane Permeable-Phenotype (%)” value [6]?
Answer: The value was 6%.

Question: What about the “Population Mitotic Cells (%)” value [6] of the same molecule?
Answer: The value was 20%.

Question: And the “Population Pyknosed Nuclei (%)” value [6]?
Answer: The value was 5%.

Question: What about the “Population Tubulin-Different-Phenotype (%)” value [6] of the same molecule?
Answer: The value was 9%.

Question: What about the “Total Cell Count” value [6] of the same molecule?
Answer: Its value is 177.

Question: What about the “Population Apoptotic (%)” value [7] of the same molecule?
Answer: Its value is 100%.

Question: What about the “Population Fragmented Nuclei (%)” value [7] of the same molecule?
Answer: The value was 23%.

Question: And the “Population Healthy Nuclei (%)” value [7]?
Answer: Its value is 69%.

Question: And the “Population Hoechst High Intensity Objects (%)” value [7]?
Answer: The value was 1%.

Question: What about the “Population Membrane Permeable-Phenotype (%)” value [7] of the same molecule?
Answer: The value was 9%.

Question: And the “Population Mitochondria Different-Phenotype (%)” value [7]?
Answer: The value was 3%.

Question: What about the “Population Mitotic Cells (%)” value [7] of the same molecule?
Answer: The value was 0%.

Question: What about the “Population Normal (%)” value [7] of the same molecule?
Answer: The value was 98%.

Question: And the “Population Pyknosed Nuclei (%)” value [7]?
Answer: The value was 6%.

Question: What about the “Population Tubulin-Different-Phenotype (%)” value [7] of the same molecule?
Answer: The value was 7%.

Question: And the “Total Cell Count” value [7]?
Answer: The value was 287.

Question: What about the “Population Apoptotic (%)” value [8] of the same molecule?
Answer: Its value is 81%.

Question: What about the “Population Fragmented Nuclei (%)” value [8] of the same molecule?
Answer: The value was 12%.

Question: And the “Population Healthy Nuclei (%)” value [8]?
Answer: The value was 80%.

Question: What about the “Population Hoechst High Intensity Objects (%)” value [8] of the same molecule?
Answer: Its value is 2%.

Question: And the “Population Membrane Permeable-Phenotype (%)” value [8]?
Answer: Its value is 4%.

Question: What about the “Population Mitochondria Different-Phenotype (%)” value [8] of the same molecule?
Answer: The value was 4%.

Question: What about the “Population Mitotic Cells (%)” value [8] of the same molecule?
Answer: The value was 18%.

Question: And the “Population Normal (%)” value [8]?
Answer: The value was 97%.

Question: What about the “Population Tubulin-Different-Phenotype (%)” value [8] of the same molecule?
Answer: Its value is 2%.

Question: And the “Total Cell Count” value [8]?
Answer: The value was 166.

Question: What about the “Population Apoptotic (%)” value [9] of the same molecule?
Answer: Its value is 83%.

Question: And the “Population Fragmented Nuclei (%)” value [9]?
Answer: Its value is 21%.

Question: What about the “Population Healthy Nuclei (%)” value [9] of the same molecule?
Answer: The value was 69%.

Question: And the “Population Hoechst High Intensity Objects (%)” value [9]?
Answer: Its value is 2%.

Question: What about the “Population Membrane Permeable-Phenotype (%)” value [9] of the same molecule?
Answer: Its value is 5%.

Question: What about the “Population Mitochondria Different-Phenotype (%)” value [9] of the same molecule?
Answer: The value was 1%.

Question: What about the “Population Mitotic Cells (%)” value [9] of the same molecule?
Answer: Its value is 16%.

Question: What about the “Population Normal (%)” value [9] of the same molecule?
Answer: The value was 97%.

Question: And the “Population Pyknosed Nuclei (%)” value [9]?
Answer: Its value is 9%.

Question: And the “Population Tubulin-Different-Phenotype (%)” value [9]?
Answer: Its value is 2%.

Question: And the “Total Cell Count” value [9]?
Answer: The value was 409.

Question: What about the “Population Apoptotic (%)” value [10] of the same molecule?
Answer: The value was 69%.

Question: And the “Population Fragmented Nuclei (%)” value [10]?
Answer: Its value is 19%.

Question: And the “Population Healthy Nuclei (%)” value [10]?
Answer: Its value is 75%.

Question: And the “Population Hoechst High Intensity Objects (%)” value [10]?
Answer: The value was 3%.

Question: What about the “Population Mitochondria Different-Phenotype (%)” value [10] of the same molecule?
Answer: The value was 2%.

Question: What about the “Population Mitotic Cells (%)” value [10] of the same molecule?
Answer: The value was 30%.

Question: What about the “Population Normal (%)” value [10] of the same molecule?
Answer: Its value is 96%.

Question: What about the “Population Pyknosed Nuclei (%)” value [10] of the same molecule?
Answer: Its value is 5%.

Question: What about the “Population Tubulin-Different-Phenotype (%)” value [10] of the same molecule?
Answer: The value was 7%.

Question: What about the “Total Cell Count” value [10] of the same molecule?
Answer: The value was 267.

Question: What about the “Population Apoptotic (%)” value [11] of the same molecule?
Answer: The value was 100%.

Question: And the “Population Fragmented Nuclei (%)” value [11]?
Answer: Its value is 19%.

Question: And the “Population Healthy Nuclei (%)” value [11]?
Answer: Its value is 71%.

Question: What about the “Population Hoechst High Intensity Objects (%)” value [11] of the same molecule?
Answer: Its value is 1%.

Question: What about the “Population Membrane Permeable-Phenotype (%)” value [11] of the same molecule?
Answer: The value was 5%.

Question: What about the “Population Mitochondria Different-Phenotype (%)” value [11] of the same molecule?
Answer: Its value is 3%.

Question: And the “Population Mitotic Cells (%)” value [11]?
Answer: The value was 0%.

Question: What about the “Population Normal (%)” value [11] of the same molecule?
Answer: Its value is 98%.

Question: And the “Population Pyknosed Nuclei (%)” value [11]?
Answer: The value was 8%.

Question: What about the “Population Tubulin-Different-Phenotype (%)” value [11] of the same molecule?
Answer: The value was 6%.

Question: And the “Total Cell Count” value [11]?
Answer: The value was 420.

Question: And the “Population Apoptotic (%)” value [12]?
Answer: Its value is 88%.

Question: And the “Population Fragmented Nuclei (%)” value [12]?
Answer: The value was 11%.

Question: What about the “Population Healthy Nuclei (%)” value [12] of the same molecule?
Answer: Its value is 78%.

Question: What about the “Population Membrane Permeable-Phenotype (%)” value [12] of the same molecule?
Answer: The value was 2%.

Question: And the “Population Mitotic Cells (%)” value [12]?
Answer: Its value is 12%.

Question: What about the “Population Pyknosed Nuclei (%)” value [12] of the same molecule?
Answer: Its value is 10%.

Question: What about the “Population Tubulin-Different-Phenotype (%)” value [12] of the same molecule?
Answer: Its value is 1%.

Question: What about the “Total Cell Count” value [12] of the same molecule?
Answer: Its value is 254.

From ChEMBL document CHEMBL5058577, “EUbOPEN Chemogenomics Library 2 (Multiplex)” (2022)
